Measurements: article PMC6429430 (ACS Chemical Neuroscience, 2018)
Like-named read-outs stand apart in the source and are kept apart here.

What was measured:
HDAC11 = molecular target: T1, HDAC11 (Homo sapiens, UniProt Q96DB2); test: Recombinant HDAC isoform biochemical assay
T1 sequence (Q96DB2 1-347): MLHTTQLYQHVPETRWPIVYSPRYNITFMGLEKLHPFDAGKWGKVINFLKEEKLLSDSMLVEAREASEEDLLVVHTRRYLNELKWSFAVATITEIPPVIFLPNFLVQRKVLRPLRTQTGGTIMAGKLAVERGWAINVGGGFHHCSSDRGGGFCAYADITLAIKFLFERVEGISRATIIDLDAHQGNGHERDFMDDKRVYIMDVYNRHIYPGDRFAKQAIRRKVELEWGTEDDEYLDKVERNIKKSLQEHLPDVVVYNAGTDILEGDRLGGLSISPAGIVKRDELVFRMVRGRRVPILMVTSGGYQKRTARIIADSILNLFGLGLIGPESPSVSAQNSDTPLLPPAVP

[1] = system: human myeloid progenitors; test: Colony forming cell; assay type: cell-based; details: human bone marrow cells, 14 days in culture
How it was run: (§1)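 Normal human bone marrow light-density cells, thawed rapidly and washed in IMDM + 10% FBS, were plated at 2.0 × 10^4 cells per culture. Medium was semisolid methylcellulose with rhIL-3 10 ng/mL, rhGM-CSF 10 ng/mL, rhSCF 50 ng/mL and Epo 3 U/mL. Compound was added at final 10, 2 and 0.4 μM, with 0.1% DMSO solvent control and 5-FU (1.0, 0.1, 0.01 μg/mL) as positive control. After 14 days, erythroid (CFU-E, BFU-E) and myeloid (CFU-GM) colonies were scored microscopically. Three replicate cultures were compared with solvent control by two-tailed t test.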

[2] = system: human erythroid progenitors; test: Colony forming cell; assay type: cell-based; details: human bone marrow cells, 14 days in culture
How it was run: as §1

[3] = system: dendritic spines in CA1 region of the dorsal hippocampus; test: Hippocampal dendritic spine density analysis; assay type: in vivo, mouse; details: WT mice
[4] = system: hippocampal LTP (Schaffer collateral-CA1); test: LTP in 5xFAD mice; assay type: in vivo, mouse; details: aged 5xFAD mice, 1 mg/kg po for 14 days
How it was run: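 Aged 5xFAD mice on a C57BL/6J background (9–12 months) and age-matched WT mice were dosed by oral gavage once daily for 14 days (n = 8 per group). Hippocampal slices (350 μm) were held at room temperature for at least 1 h in oxygenated aCSF (pH 7.4), then perfused at 30 °C for 0.5 h in a multielectrode chamber. Schaffer collateral–CA1 LTP was recorded as normalised fEPSP slope over the last 10 min.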

[5] = Reported 2 week toxicity of CI-994 in dogs; assay type: in vivo, dog
[6] = rats, 1.5, 5, 15 mg/kg daily orally, 2 weeks; cited from earlier work
[7] = cited from earlier work

Compound: CC(=O)Nc1ccc(C(=O)Nc2ccccc2N)cc1 [CI-994]
- IC50 (HDAC11): > 30 µM
- myeloid progenitors: % control at 10 μM [1]: 0 % control
- erythroid progenitors: % control at 10 μM [2]: 0 % control
- increase in total spine density ([3]; 1 mg/kg daily oral for 14 days, vs vehicle): 29%
- dendritic spine density compared to vehicle-treated controls ([3]; oral daily 14 days, Rodin-A 1, 3, 6 mg/kg, CI-994 1 and 3 mg/kg): significant increases in spine density
- effect on impaired LTP [4]: improves impaired LTP
- safety margin ([5]; HED at reported dog NOAEL vs efficacious HED): 3.4 fold
- NOAEL at 2 weeks ([5]; dog, in vivo, 0.5 mg/kg): 16.2 mg/kg
- dose-limiting toxicity [6]: primarily bone marrow suppression
- reported NOAEL in dogs ([7]; 2 weeks of daily dosing): 0.5 mg/kg
- dose-limiting toxicity ([7]; dogs, 0.5, 2, 5 mg/kg daily, 2 weeks): primarily bone marrow suppression
- day 12 AUC ([7]; male dogs, 2 mg/kg daily): 9.91 ng·h/mL
